Assay results as given in ChEMBL document CHEMBL2396641, “Synthesis, antioxidant, and antimicrobial evaluation of some 2-arylbenzimidazole derivatives” (Bioorg Med Chem Lett, 2013).
Values after ≈ are worked out from the molar mass of the structure shown. Active and inactive are the calls of the source. The rule behind the calls is not given here.

Experiments:
NIH3T3 = assay: Cytotoxicity against mouse NIH/3T3 cells after 48 hrs by SRB assay; format: cell-based; details: NIH3T3, 48 h
[1] = Antioxidant activity assessed as ferric ion reducing ability after 20 mins by spectrophotometric analysis; format: functional
[2] = Antioxidant activity assessed as ferric ion reducing ability at 1 to 50 uM after 20 mins by spectrophotometric analysis; format: functional
Escherichia coli = assay: Antibacterial activity against Escherichia coli after 24 hrs by agar dilution method; format: functional
[3] = test system: Radical scavenging activity; assay: Antioxidant activity assessed as DPPH radical scavenging activity after 30 mins by spectrophotometric analysis; format: functional
Outline: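 DPPH radical bleaching followed as loss of absorbance at 517 nm; IC50 derived; mean ± SD, n = 3.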

Bacillus cereus = assay: Antibacterial activity against Bacillus cereus after 24 hrs by agar dilution method; format: functional
[4] = Antioxidant activity assessed as superoxide radical anion scavenging activity by spectrophotometric analysis; format: functional
Pseudomonas aeruginosa = assay: Antibacterial activity against Pseudomonas aeruginosa after 24 hrs by agar dilution method; format: functional
[5] = test system: Staphylococcus epidermidis; assay: Antibacterial activity against Staphylococcus albus after 24 hrs by agar dilution method; format: functional
[6] = Antioxidant activity assessed as hydroxyl radical scavenging activity after 1 hr by spectrophotometric analysis; format: functional
Staphylococcus aureus = assay: Antibacterial activity against Staphylococcus aureus after 24 hrs by agar dilution method; format: functional

SMILES | MIC (Escherichia coli) | EC50 [3] | MIC (Bacillus cereus) | EC50 [4] | MIC (Pseudomonas aeruginosa) | MIC [5] | EC50 [6] | MIC (Staphylococcus aureus) | IC50 (NIH3T3) | Activity [1] | Activity [2] | MBC (Escherichia coli) | MBC (Bacillus cereus) | MBC (Staphylococcus aureus) | MBC [5]
COc1ccc2[nH]c(-c3ccccc3)nc2c1 | 25 µM (≈ 5.61 µg/mL) | > 200 µM | 50 µM (≈ 11.2 µg/mL) | > 200 µM | > 200 µM | > 200 µM | > 200 µM | > 200 µM | > 200 µM |  |  | 100 µM (≈ 22.4 µg/mL) | 200 µM (≈ 44.9 µg/mL) |  | 
COc1ccc(-c2nc3ccccc3[nH]2)cc1 | 12.5 µM (≈ 2.8 µg/mL) | > 200 µM | 50 µM (≈ 11.2 µg/mL) | > 200 µM | > 200 µM | 100 µM (≈ 22.4 µg/mL) | > 200 µM | 1.56 µM (≈ 0.35 µg/mL) | > 200 µM |  |  | 50 µM (≈ 11.2 µg/mL) | 100 µM (≈ 22.4 µg/mL) | 1.56 µM (≈ 0.35 µg/mL) | 100 µM (≈ 22.4 µg/mL)
COc1ccc(-c2nc3cc(OC)ccc3[nH]2)c(OC)c1 | > 200 µM | > 200 µM | > 200 µM | > 200 µM | > 200 µM | 100 µM (≈ 28.4 µg/mL) | > 200 µM | 6.25 µM (≈ 1.78 µg/mL) | > 200 µM |  |  |  |  | 50 µM (≈ 14.2 µg/mL) | 200 µM (≈ 56.9 µg/mL)
Oc1cccc(-c2nc3cc(O)ccc3[nH]2)c1 | 100 µM (≈ 22.6 µg/mL) | 40 µM | 25 µM (≈ 5.66 µg/mL) | > 200 µM | > 200 µM | > 200 µM | > 200 µM | 1.56 µM (≈ 0.353 µg/mL) | > 200 µM | Dose-dependent effect | Active | > 200 µM | 50 µM (≈ 11.3 µg/mL) | 1.56 µM (≈ 0.353 µg/mL) | 
Oc1cccc(-c2nc3ccccc3[nH]2)c1 | 12.5 µM (≈ 2.63 µg/mL) | > 200 µM | 50 µM (≈ 10.5 µg/mL) | > 200 µM | > 200 µM | > 200 µM | > 200 µM | 0.39 µM (≈ 0.082 µg/mL) | > 200 µM |  |  | 100 µM (≈ 21 µg/mL) | 200 µM (≈ 42 µg/mL) | 0.78 µM (≈ 0.164 µg/mL) | 
Oc1ccc2[nH]c(-c3ccc(O)c(O)c3)nc2c1 | > 200 µM | 33 µM | 100 µM (≈ 24.2 µg/mL) | > 200 µM | > 200 µM | > 200 µM | 77 µM | > 200 µM | > 200 µM | Dose-dependent effect | Active |  | > 200 µM |  | 
COc1ccc2[nH]c(-c3ccc(O)cc3O)nc2c1 | 6.25 µM (≈ 1.6 µg/mL) | 129 µM | 50 µM (≈ 12.8 µg/mL) | 189 µM | > 200 µM | 100 µM (≈ 25.6 µg/mL) | > 200 µM | 50 µM (≈ 12.8 µg/mL) | > 200 µM |  |  | 100 µM (≈ 25.6 µg/mL) | 100 µM (≈ 25.6 µg/mL) | 100 µM (≈ 25.6 µg/mL) | 200 µM (≈ 51.3 µg/mL)

Second part, led by results:

MIC (Escherichia coli) | EC50 [3] | MIC (Bacillus cereus) | EC50 [4] | MIC (Pseudomonas aeruginosa) | MIC [5] | EC50 [6] | MIC (Staphylococcus aureus) | SMILES | IC50 (NIH3T3) | Activity [1] | Activity [2] | MBC (Escherichia coli) | MBC (Bacillus cereus) | MBC (Staphylococcus aureus) | MBC [5]
100 µM (≈ 21 µg/mL) | 42 µM | 50 µM (≈ 10.5 µg/mL) | > 200 µM | > 200 µM | > 200 µM | > 200 µM | 1.56 µM (≈ 0.328 µg/mL) | Oc1ccc2[nH]c(-c3ccccc3)nc2c1 | > 200 µM | Dose-dependent effect | Active | > 200 µM | 100 µM (≈ 21 µg/mL) | 1.56 µM (≈ 0.328 µg/mL) | 
12.5 µM (≈ 3 µg/mL) | > 200 µM | 25 µM (≈ 6.01 µg/mL) | > 200 µM | > 200 µM | > 200 µM | > 200 µM | 100 µM (≈ 24 µg/mL) | COc1ccc2[nH]c(-c3cccc(O)c3)nc2c1 | > 200 µM |  |  | 100 µM (≈ 24 µg/mL) | 200 µM (≈ 48.1 µg/mL) | 200 µM (≈ 48.1 µg/mL) | 
> 200 µM | > 200 µM | > 200 µM | > 200 µM | > 200 µM | > 200 µM | > 200 µM | > 200 µM | COc1cc(OC)cc(-c2nc3cc(OC)ccc3[nH]2)c1 | > 200 µM |  |  |  |  |  | 
100 µM (≈ 24 µg/mL) | > 200 µM | 200 µM (≈ 48.1 µg/mL) | 87 µM | > 200 µM | > 200 µM | 190 µM | > 200 µM | COc1ccc2[nH]c(-c3ccccc3O)nc2c1 | > 200 µM |  |  | > 200 µM | > 200 µM |  | 
6.25 µM (≈ 1.59 µg/mL) | > 200 µM | 50 µM (≈ 12.7 µg/mL) | > 200 µM | > 200 µM | 100 µM (≈ 25.4 µg/mL) | > 200 µM | 25 µM (≈ 6.36 µg/mL) | COc1ccc(-c2nc3cc(OC)ccc3[nH]2)cc1 | > 200 µM |  |  | 100 µM (≈ 25.4 µg/mL) | 200 µM (≈ 50.9 µg/mL) | 200 µM (≈ 50.9 µg/mL) | > 200 µM
12.5 µM (≈ 3 µg/mL) | > 200 µM | 50 µM (≈ 12 µg/mL) | > 200 µM | > 200 µM | > 200 µM | > 200 µM | 100 µM (≈ 24 µg/mL) | COc1ccc2[nH]c(-c3ccc(O)cc3)nc2c1 | > 200 µM |  |  | 100 µM (≈ 24 µg/mL) | 200 µM (≈ 48.1 µg/mL) | 200 µM (≈ 48.1 µg/mL) | 
